Activity calls are given as the source filed them.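 Rule for the calls: active = fitted curve reaches 10% of the positive control caspase activation at or below the top valid tested dose; inactive = signal shifts the opposite way, plus the rest.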

Assay [1] can be described thus: apoptosis induction in MEWO without priming – cell-based, human MEWO, caspase luminescence, dry powder, set 3, counter-screen for Bcl2-A1 inhibitor project, dose response (AID 504346). The settings on record: MEWO unprimed cells, caspase-Glo luminescence, 3 h; at 35 µM (top of the series). The procedure, abridged: (§1)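 Test system: unprimed human MEWO cells engineered to express A1 / Input: 2500 cells/well / Buffer or medium: RPMI-1640 plus 10% FBS / Dosing: compound delivered to cells by pin transfer / Timing: 3 h compound at 37 °C, 1 h reagent at RT / Technique: CaspaseGlo luminescence / Evaluation: caspase activation level per well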
In general terms: A counterscreen serves to expose hits that act by an unwanted route or on another target.

The subject of assay [2] is MEWO unprimed cells, caspase-Glo luminescence, 3 h. Described as above. An outline of the steps:
as §1

Take `COc1nc2ccccc2c(Sc2ccc(C)cc2)c1[N+](=O)[O-]`: the caspase activation in assay [1] was 0.891% (inactive). Still for that read-out and setting: the value for `COc1ccc(N2CCN(c3nc(NCCc4ccc(OC)c(OC)c4)nc(N4CCOCC4)n3)CC2)cc1` was -0.115% (inactive); that for `Cn1c(=O)c([N+](=O)[O-])c(Sc2ccccn2)c2ccccc21` was 3.69% (inactive).

For `COc1c([N+](=O)[O-])c(=O)n(C)c2ccccc12`, the caspase activation in assay [1] is -0.158% (inactive). On the same count and under the same terms, the value for `Cc1ccc(Sc2c(Sc3ccc(C)cc3)c3ccccc3n(Cc3ccccc3)c2=O)cc1` was 0.136% (inactive).

Regarding `Cn1c(=O)c([N+](=O)[O-])c(S(C)(=O)=O)c2ccccc21`, the AC10 in assay [2] was > 35 µM (inactive).

For `Cn1c(=O)c(Sc2ccccn2)c(Sc2ccccn2)c2ccccc21`, the caspase activation in assay [1] was -0.272% (inactive). Still for that read-out and setting: for `CCn1c(=O)c(Sc2ccc(C)cc2)c(Sc2ccc(C)cc2)c2ccccc21` the value was 1.36% (inactive). For `O=c1c([N+](=O)[O-])c(Cl)c2ccccc2n1Cc1ccccc1`, the AC10 in assay [2] is 33.6 µM. For the compound `COc1ccc(CCNc2nc(N3CCOCC3)nc(N3CCOCC3)n2)cc1OC`, the caspase activation in assay [1] was 0.746% (inactive). Same read-out and setting: the value for `COc1nc2ccccc2c(Cl)c1[N+](=O)[O-]` was 0.103% (inactive); that for `COCCn1c(=O)c(Sc2ccc(C)cc2)c(Sc2ccc(C)cc2)c2ccccc21` was 1.05% (inactive). Regarding `COCCn1c(=O)c([N+](=O)[O-])c(Cl)c2ccccc21`, the AC10 in assay [2] is > 35 µM (inactive).

As to `C/C(=N\Nc1nc(N2CCCCC2)nc(N2CCCCC2)n1)c1ccc(F)cc1`, the caspase activation in assay [1] is -0.441% (inactive). On the same count and under the same terms, for `Cc1ccc(Sc2c(Sc3ccc(C)cc3)c3ccccc3n(C)c2=O)cc1` the value was 0.838% (inactive). On to `O=c1[nH]c2ccccc2c(Cl)c1[N+](=O)[O-]`, for which, in assay [2], the AC10 is > 35 µM (inactive). As to `COCCn1c(=O)c([N+](=O)[O-])c(Sc2ccc(C)cc2)c2ccccc21`, in assay [1], the caspase activation is 1.99% (inactive).

On to `COc1ccc(CCNc2nc(N3CCCC3)nc(N3CCCC3)n2)cc1OC`, for which, in assay [1], the caspase activation is 0.039% (inactive). Same read-out and setting: the value for `Cc1ccc(Sc2c([N+](=O)[O-])c(=O)n(Cc3ccccc3)c3ccccc23)cc1` was 0.173% (inactive).

Turning to `CCn1c(=O)c([N+](=O)[O-])c(Sc2ccc(C)cc2)c2ccccc21`, the caspase activation in assay [1] is 2.11% (inactive). With `CC1(C)CCC(c2ccc(Cl)cc2)=C(CN2CCN(c3ccc(C(=O)NS(=O)(=O)c4ccc(N[C@H](CCN5CCOCC5)CSc5ccccc5)c(S(=O)(=O)C(F)(F)F)c4)cc3)CC2)C1`, the AC10 in assay [2] was 3.09 µM. With `O=C(COc1ccc(Cl)cc1Cl)NNc1nc(N2CCOCC2)nc(N2CCOCC2)n1`, the caspase activation in assay [1] is -0.692% (inactive). The same measure, in the same setting: for `Cc1ccc(S(=O)(=O)c2c([N+](=O)[O-])c(=O)n(C)c3ccccc23)cc1` the value was 2.24% (inactive); for `CCn1c(=O)c([N+](=O)[O-])c(Cl)c2ccccc21`, 5.44% (inactive). Consider `Cc1ccc(Sc2c([N+](=O)[O-])c(=O)n(C)c3ccccc23)cc1`, for which the caspase activation in assay [1] is 1.27% (inactive). Same read-out and setting: the value for `O=c1[nH]c2ccccc2c(O)c1[N+](=O)[O-]` was -0.15% (inactive).

As to `Cn1c(=O)c([N+](=O)[O-])c(Cl)c2ccccc21`, the caspase activation in assay [1] was 8.42% (inactive).

(Values after PubChem BioAssay AID504346 (Broad Institute, 2011).)
